Assay results published in ChEMBL document CHEMBL1155603, “Stilbene glycoside sulfates from Polygonum cuspidatum” (J Nat Prod, 2000).
Activity calls are given as the source filed them. No cut-off for these calls is given here.

Key:
Sporothrix schenckii = assay: Antifungal activity against Sporothrix schenckii; format: functional, organism-based
Candida albicans = assay: Antifungal activity against Candida albicans; format: functional, organism-based
Procedure, shortened: (§1)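 In vitro susceptibility test on yeasts, run by the National Committee for Clinical and Laboratory Standards procedure.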

Candida tropicalis = assay: Antifungal activity against Candida tropicalis; format: functional, organism-based; procedure, shortened: as §1
Trichophyton rubrum = assay: Antifungal activity against Trichophyton rubrum; format: functional, organism-based
Candida parapsilosis = assay: Antifungal activity against Candida parapsilosis; format: functional, organism-based; procedure, shortened: as §1
Aspergillus fumigatus = assay: Antifungal activity against Aspergillus fumigatus; format: functional, organism-based
Cryptococcus neoformans = assay: Antifungal activity against Cryptococcus neoformans; format: functional, organism-based; procedure, shortened: as §1
Fonsecaea pedrosoi = assay: Antifungal activity against Fonsecaea pedrosoi; format: functional, organism-based
A549 = assay: Cytotoxicity against human A549 cells after 96 hrs by MTT assay; format: functional, cell-based; details: A549, 96 h

Compound | Activity (Sporothrix schenckii) | Activity (Candida albicans) | Activity (Candida tropicalis) | Activity (Trichophyton rubrum) | Activity (Candida parapsilosis) | Activity (Aspergillus fumigatus) | Activity (Cryptococcus neoformans) | Activity (Fonsecaea pedrosoi) | IC50 (A549) [µg/mL]
O=S(=O)(O)Oc1cc(/C=C/c2ccc(O)cc2)cc(O[C@@H]2O[C@H](CO)[C@@H](O)[C@H](O)[C@H]2O)c1 | inactive | inactive | inactive | inactive | inactive | inactive | inactive | inactive | –
O=S(=O)(O)O[C@H]1[C@H](Oc2cc(O)cc(/C=C\c3ccc(O)cc3)c2)O[C@H](CO)[C@@H](O)[C@@H]1O | inactive | inactive | inactive | inactive | inactive | inactive | inactive | inactive | –
O=S(=O)(O)OC[C@H]1O[C@@H](Oc2cc(O)cc(/C=C\c3ccc(O)cc3)c2)[C@H](O)[C@@H](O)[C@@H]1O | inactive | inactive | inactive | inactive | inactive | inactive | inactive | inactive | –
O=S(=O)(O)Oc1cc(/C=C\c2ccc(O)cc2)cc(O[C@@H]2O[C@H](CO)[C@@H](O)[C@H](O)[C@H]2O)c1 | inactive | inactive | inactive | inactive | inactive | inactive | inactive | inactive | –
O=S(=O)(O)O[C@H]1[C@H](O)[C@@H](O)[C@H](Oc2cc(O)cc(/C=C\c3ccc(O)cc3)c2)O[C@@H]1CO | inactive | inactive | inactive | inactive | inactive | inactive | inactive | inactive | –
O=S(=O)(O)OC[C@H]1O[C@@H](Oc2cc(O)cc(/C=C/c3ccc(O)cc3)c2)[C@H](O)[C@@H](O)[C@@H]1O | inactive | inactive | inactive | inactive | inactive | inactive | inactive | inactive | –
O=S(=O)(O)O[C@H]1[C@H](Oc2cc(O)cc(/C=C/c3ccc(O)cc3)c2)O[C@H](CO)[C@@H](O)[C@@H]1O | inactive | inactive | inactive | inactive | inactive | inactive | inactive | inactive | –
O=S(=O)(O)Oc1ccc(/C=C/c2cc(O)cc(O[C@@H]3O[C@H](CO)[C@@H](O)[C@H](O)[C@H]3O)c2)cc1 | inactive | inactive | inactive | inactive | inactive | inactive | inactive | inactive | –
O=S(=O)([O-])O[C@H]1[C@H](O)[C@@H](O)[C@H](Oc2cc(O)cc(/C=C/c3ccc(O)cc3)c2)O[C@@H]1CO.[K+] | inactive | inactive | inactive | inactive | inactive | inactive | inactive | inactive | 80
